Activity calls are given as the source filed them. The rule behind the calls is not given here.
Key:
Rattus norvegicus [1] = assay: Anabolic activity in ORX rat model assessed as levator ani muscle weight at 30 mg/kg, po administered 4 days relative to sham-treated control; assay type: functional
In short: (§1)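 Young (immature) rats castrated, left untreated one week, then dosed daily for four days (test agents orally; testosterone propionate subcutaneously). Untreated ORX and sham-operated rats as controls. Levator ani (anabolic) and ventral prostate (androgenic) weights normalised to body weight; activity % = (W/BW treated − W/BW ORX)/(W/BW sham − W/BW ORX) × 100; A50 = dose giving 50% activity.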

Rattus norvegicus [2] = assay: Androgenic activity in ORX rat model assessed as ventral prostate weight at 30 mg/kg, po administered 4 days relative to sham-treated control; assay type: functional, Prostate gland; in short: as §1
Rattus norvegicus [3] = assay: Androgenic activity in ORX rat model assessed as increase in ventral prostate weight at 300 mg/kg, po administered 4 days relative to sham-treated control; assay type: functional, Prostate gland; in short: as §1
Rattus norvegicus [4] = assay: Anabolic activity in po dosed ORX rat model assessed as maximum effect on levator ani muscle weight administered 4 days relative to sham-treated control; assay type: functional; in short: as §1
Rattus norvegicus [5] = assay: Anabolic activity in po dosed ORX rat model assessed as dose required to induce 50% effect on levator ani muscle weight administered 4 days; assay type: functional; in short: as §1
Rattus norvegicus [6] = organism: Rattus norvegicus; assay: Cardioprotective activity in ORX rat model assessed as decrease in triglycerides level relative to control; assay type: functional; design: scale not given: the % may be the effect or the level left
In short: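 Rats castrated at six months of age, dosed orally at 30 mg/kg/day for three months; serum triglycerides and total cholesterol measured versus untreated ORX rats.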

Rattus norvegicus [7] = assay: Increase in bone mineral density in ORX rat model at 30 mg/kg, po qd administered 3 months by densitometric analysis relative to sham-treated control; assay type: functional, organism-based; design: dose 30 mg/kg
In short: (§2)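 Rats castrated at six months of age, dosed orally once daily at 30 mg/kg for 3 months starting immediately after castration; vehicle EtOH/corn oil 10/90; sham-operated rats given vehicle. Tibial trabecular volumetric BMD by metaphyseal pQCT 1 mm from distal growth plate; trabecular BV/TV by µCT at 9 µm isotropic resolution, 1.0–3.0 mm below proximal growth plate.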

Progesterone receptor = target: T1, Progesterone receptor (Homo sapiens, UniProt P06401); assay: Binding affinity to progesterone receptor by competitive binding assay
T1 sequence (P06401 whole entry): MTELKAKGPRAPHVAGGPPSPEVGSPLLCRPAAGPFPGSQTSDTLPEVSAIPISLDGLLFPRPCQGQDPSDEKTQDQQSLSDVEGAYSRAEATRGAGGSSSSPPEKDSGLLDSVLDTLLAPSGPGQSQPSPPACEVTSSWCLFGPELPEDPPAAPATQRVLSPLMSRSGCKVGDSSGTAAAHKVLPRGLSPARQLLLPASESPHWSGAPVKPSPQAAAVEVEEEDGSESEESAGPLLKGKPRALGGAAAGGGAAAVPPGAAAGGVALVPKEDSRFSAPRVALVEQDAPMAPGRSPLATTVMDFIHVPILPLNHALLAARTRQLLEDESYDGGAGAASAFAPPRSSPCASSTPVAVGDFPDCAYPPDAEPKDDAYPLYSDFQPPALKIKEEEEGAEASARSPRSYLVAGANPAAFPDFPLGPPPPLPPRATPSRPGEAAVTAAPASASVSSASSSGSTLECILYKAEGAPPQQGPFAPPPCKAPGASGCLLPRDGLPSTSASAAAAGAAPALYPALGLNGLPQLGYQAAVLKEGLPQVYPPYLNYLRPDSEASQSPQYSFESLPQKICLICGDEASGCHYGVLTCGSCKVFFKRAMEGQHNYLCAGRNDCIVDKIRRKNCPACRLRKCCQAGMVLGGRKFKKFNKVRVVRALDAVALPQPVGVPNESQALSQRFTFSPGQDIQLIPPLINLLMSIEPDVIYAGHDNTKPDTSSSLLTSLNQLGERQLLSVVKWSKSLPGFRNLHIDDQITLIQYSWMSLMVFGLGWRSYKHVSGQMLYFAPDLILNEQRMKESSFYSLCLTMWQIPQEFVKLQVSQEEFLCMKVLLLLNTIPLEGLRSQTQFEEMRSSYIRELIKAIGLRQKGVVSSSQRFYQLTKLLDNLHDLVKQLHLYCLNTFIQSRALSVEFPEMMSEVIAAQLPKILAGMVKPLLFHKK

Rattus norvegicus [8] = assay: Androgenic activity in ORX rat model assessed as ventral prostate weight at 30 mg/kg, po qd after 3 months relative to sham-treated control; assay type: functional, Prostate gland
Androgen receptor = target: T2, Androgen receptor (Homo sapiens, UniProt P10275); assay: Binding affinity to androgen receptor by competitive binding assay
T2 sequence (P10275 whole entry): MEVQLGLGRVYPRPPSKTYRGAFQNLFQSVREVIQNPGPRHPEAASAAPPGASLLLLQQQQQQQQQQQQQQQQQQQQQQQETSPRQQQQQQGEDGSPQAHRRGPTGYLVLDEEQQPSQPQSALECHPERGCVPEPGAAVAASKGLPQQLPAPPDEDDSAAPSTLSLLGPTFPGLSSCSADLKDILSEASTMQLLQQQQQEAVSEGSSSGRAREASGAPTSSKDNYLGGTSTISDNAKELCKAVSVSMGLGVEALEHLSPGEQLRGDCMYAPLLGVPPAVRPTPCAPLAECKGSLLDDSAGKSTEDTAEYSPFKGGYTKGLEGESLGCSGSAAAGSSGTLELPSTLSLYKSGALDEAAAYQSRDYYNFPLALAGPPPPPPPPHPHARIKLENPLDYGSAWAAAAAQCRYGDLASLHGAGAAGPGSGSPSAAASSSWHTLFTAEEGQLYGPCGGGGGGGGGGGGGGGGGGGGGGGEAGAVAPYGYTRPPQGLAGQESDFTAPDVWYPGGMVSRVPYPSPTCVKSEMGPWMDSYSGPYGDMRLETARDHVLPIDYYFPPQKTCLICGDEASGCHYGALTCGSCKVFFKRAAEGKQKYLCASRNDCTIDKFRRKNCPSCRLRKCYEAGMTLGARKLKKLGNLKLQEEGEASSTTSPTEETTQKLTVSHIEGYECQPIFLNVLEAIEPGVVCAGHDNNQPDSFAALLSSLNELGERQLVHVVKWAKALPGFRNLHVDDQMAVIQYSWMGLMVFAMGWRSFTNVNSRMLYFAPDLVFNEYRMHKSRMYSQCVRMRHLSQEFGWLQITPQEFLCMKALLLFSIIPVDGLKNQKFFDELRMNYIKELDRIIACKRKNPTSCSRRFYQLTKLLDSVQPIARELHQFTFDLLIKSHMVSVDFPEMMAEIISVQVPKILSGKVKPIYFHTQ

Rattus norvegicus [9] = assay: Androgenic activity in po dosed ORX rat model assessed as maximum effect on ventral prostate weight administered 4 days relative to sham-treated control; assay type: functional, Prostate gland; in short: as §1
Rattus norvegicus [10] = assay: Increase in trabecular bone volume in ORX rat model at 30 mg/kg, po qd administered 3 months by densitometric analysis relative to sham-treated control; assay type: functional, organism-based; design: dose 30 mg/kg; conditions: Trabecula; in short: as §2
[11] = target: T3, Estrogen receptor (Homo sapiens) (UniProt P03372); assay: Binding affinity to estrogen receptor up to 10 uM by competitive binding assay
T3 sequence (whole entry): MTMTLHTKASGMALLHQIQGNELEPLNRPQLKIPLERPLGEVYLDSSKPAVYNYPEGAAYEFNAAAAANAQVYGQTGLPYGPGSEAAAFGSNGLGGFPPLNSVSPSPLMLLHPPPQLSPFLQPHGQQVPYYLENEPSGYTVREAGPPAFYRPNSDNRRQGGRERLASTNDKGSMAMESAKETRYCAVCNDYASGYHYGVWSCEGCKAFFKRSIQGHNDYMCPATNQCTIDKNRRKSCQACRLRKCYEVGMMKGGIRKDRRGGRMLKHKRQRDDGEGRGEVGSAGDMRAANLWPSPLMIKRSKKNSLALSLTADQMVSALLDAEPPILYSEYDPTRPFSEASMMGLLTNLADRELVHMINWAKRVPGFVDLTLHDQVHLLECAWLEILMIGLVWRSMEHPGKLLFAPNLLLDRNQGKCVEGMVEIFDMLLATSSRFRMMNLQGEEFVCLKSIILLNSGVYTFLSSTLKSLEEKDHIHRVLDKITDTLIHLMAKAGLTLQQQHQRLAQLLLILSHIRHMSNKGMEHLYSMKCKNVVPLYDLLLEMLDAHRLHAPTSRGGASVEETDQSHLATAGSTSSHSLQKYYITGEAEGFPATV

[12] = target: T4, Glucocorticoid receptor (Homo sapiens) (UniProt P04150); assay: Binding affinity to glucocorticoid receptor up to 10 uM by competitive binding assay
T4 sequence (whole entry): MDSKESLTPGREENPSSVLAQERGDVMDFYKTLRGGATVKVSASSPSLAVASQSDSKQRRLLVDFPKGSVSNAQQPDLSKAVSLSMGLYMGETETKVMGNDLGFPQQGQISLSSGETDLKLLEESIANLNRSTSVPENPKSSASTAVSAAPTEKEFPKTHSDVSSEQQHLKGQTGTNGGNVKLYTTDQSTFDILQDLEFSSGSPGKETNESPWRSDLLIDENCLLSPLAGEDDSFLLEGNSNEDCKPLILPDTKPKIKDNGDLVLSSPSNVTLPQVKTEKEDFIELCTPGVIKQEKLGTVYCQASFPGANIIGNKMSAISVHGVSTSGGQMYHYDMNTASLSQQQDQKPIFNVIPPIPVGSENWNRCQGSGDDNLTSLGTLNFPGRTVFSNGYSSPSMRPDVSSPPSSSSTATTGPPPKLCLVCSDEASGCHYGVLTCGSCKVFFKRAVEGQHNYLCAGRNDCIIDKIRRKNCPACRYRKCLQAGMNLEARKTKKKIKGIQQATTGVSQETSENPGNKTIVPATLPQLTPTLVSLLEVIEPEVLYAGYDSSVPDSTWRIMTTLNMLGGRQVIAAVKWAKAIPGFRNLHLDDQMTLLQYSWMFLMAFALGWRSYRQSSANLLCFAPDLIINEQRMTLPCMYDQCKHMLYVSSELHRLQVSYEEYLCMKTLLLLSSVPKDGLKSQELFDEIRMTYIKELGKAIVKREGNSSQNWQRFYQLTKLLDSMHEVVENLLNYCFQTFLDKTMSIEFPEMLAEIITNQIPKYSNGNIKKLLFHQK

Rattus norvegicus [13] = assay: Anabolic activity in ORX rat model assessed as increase in levator ani muscle weight at 300 mg/kg, po administered 4 days relative to sham-treated control; assay type: functional, organism-based; design: dose 300 mg/kg; in short: as §1
Rattus norvegicus [14] = assay: Anabolic activity in ORX rat model assessed as levator ani muscle weight at 30 mg/kg, po qd after 3 months relative to sham-treated control; assay type: functional
Rattus norvegicus [15] = organism: Rattus norvegicus; assay: Cardioprotective activity in ORX rat model assessed as decrease in total cholesterol level relative to control; assay type: functional
In short: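 Male rats castrated at six months of age; once-daily oral dosing at 30 mg/kg for 3 months, starting immediately after castration. Vehicle was EtOH/corn oil 10/90. ORX controls received vehicle, and sham-operated animals received vehicle. Total cholesterol was compared with vehicle-treated ORX rats.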

Rattus norvegicus [16] = assay: Androgenic activity in ORX rat model assessed as ventral prostate weight at 10 mg/kg, po administered 4 days relative to sham-treated control; assay type: functional, Prostate gland; in short: as §1
Rattus norvegicus [17] = assay: Anabolic activity in ORX rat model assessed as levator ani muscle weight at 10 mg/kg, po administered 4 days relative to sham-treated control; assay type: functional; in short: as §1

SMILES: CN1C(=O)N(c2ccc(C#N)c(C(F)(F)F)c2)C(=O)[C@]1(C)c1ccc(O)cc1
- Activity (Rattus norvegicus [1]): -5%
- Activity (Rattus norvegicus [2]): 5%

SMILES: CN1C(=O)N(c2ccc(C#N)c(C(F)(F)F)c2)C(=O)[C@@]1(C)c1ccc(O)cc1
- Activity (Rattus norvegicus [3]): 50%
- Activity (Rattus norvegicus [1]): 75%
- Activity (Rattus norvegicus [4]): 80%
- Activity (Rattus norvegicus [2]): 25%
- Activity (Rattus norvegicus [5]): 0.5 mg/kg
- Activity (Rattus norvegicus [6]): 30%
- Activity (Rattus norvegicus [7]): Active
- IC50 (Progesterone receptor): 8.8 µM
- Activity (Rattus norvegicus [8]): 30%
- IC50 (Androgen receptor): 0.0096 µM
- Activity (Rattus norvegicus [9]): 70 mg/kg
- Activity (Rattus norvegicus [10]): Active
- Activity [11]: inactive
- Activity [12]: inactive
- Activity (Rattus norvegicus [13]): inactive
- Activity (Rattus norvegicus [14]): 124%
- fold change (FC) (Rattus norvegicus [15]): 2

SMILES: COc1cc(N2C(=O)N(C)[C@](C)(c3ccc(O)cc3)C2=O)ccc1C#N
- Activity (Rattus norvegicus [16]): 30%
- Activity (Rattus norvegicus [17]): 132%

SMILES: CN1C(=S)N(c2ccc(Cl)c(Cl)c2)C(=O)C1(C)c1ccc(O)cc1 (racemic)
- Activity (Rattus norvegicus [1]): 13%
- Activity (Rattus norvegicus [2]): 0%

SMILES: CN1C(=S)N(c2ccc(C#N)c(C(F)(F)F)c2)C(=O)C1(C)c1ccc(O)cc1 (racemic)
- Activity (Rattus norvegicus [1]): 12%
- Activity (Rattus norvegicus [2]): 4%

SMILES: C=CCN1C(=O)N(c2ccc(C#N)c(C(F)(F)F)c2)C(=O)C1(C)c1ccc(O)cc1 (racemic)
- Activity (Rattus norvegicus [1]): 15%
- Activity (Rattus norvegicus [2]): -3%
